This is an account of results in ChEMBL document CHEMBL1135574, “Carbocyclic dinucleoside polyphosphonates: interaction with HIV reverse transcriptase and antiviral activity” (J Med Chem, 2002).

pIC50: −log10 of the molar value.

The term half-life denotes the time needed for the level to fall by half in the phase considered. The low end stands for fast loss, the high end for slow loss.

In data set [1] the target is Human immunodeficiency virus type 1 reverse transcriptase (Human immunodeficiency virus 1, UniProt Q72547). Description: Inhibition of DNA synthesis by HIV reverse transcriptase.
Data set [2] concerns MT4. Description: The concentration required to cause a 50% inhibition of HIV reproduction was determined in MT-4 cell culture for free forms. The note with it: Homo sapiens, read-out: ID50 (the source's name). In kind it is functional. The essentials: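 HIV-1 strain GKV-4046 in MT-4 cells (2×10^6/mL, viability >90%), MOI 0.2–0.5; cells in RPMI-1640 with 10% FBS, 37 °C, 5% CO2. Infected cells grown 3 days with free compound at 0.001–100 μg/mL, triplicate per dose. p24 antigen measured by immunoassay; ID50 = concentration halving HIV reproduction; two independent experiments averaged.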

Data set [3] concerns MT4. The data set is described as follows: The concentration required to cause a 50% inhibition of HIV reproduction was determined in MT-4 cell culture for liposome-entrapped forms. The data set is classed as functional. The note with it: Homo sapiens, read-out: ID50 (the source's name). In short, it runs like this:
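HIV-1 GKV-4046 in MT-4 cells, MOI 0.2–0.5, 3-day culture, p24 immunoassay read-out. Compounds given in phosphatidylcholine liposomes: dry lipid film hydrated with compound in PBS pH 7.0 (1:124 drug/lipid, 1 mM compound), extruded down to 0.1 μm pores (mean 0.16 μm); 40–50% entrapment. ID50 from two independent experiments.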

Data set [4] concerns MT4. The data set is described as follows: The concentration required to cause a 50% inhibition of cell proliferation was determined in MT-4 cell culture. The note with it: Homo sapiens, read-out: CD50 (the source's name). In kind it is functional. In short, it runs like this:
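Uninfected MT-4 cells grown 3 days with compound at 0.001–100 μg/mL, triplicate per dose. Cell concentration and viability read by trypan blue exclusion; CD50 = concentration halving cell proliferation. Values averaged from two independent experiments.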

A short description of data set [5]: Half life period in human blood serum was determined at 37 degrees Centigrade. In kind it is ADME, Plasma. The essentials:
(§1)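 Compounds held at 37 °C in human blood serum or in phosphate buffer, pH 7.5. For serum samples, precipitated proteins were spun off after thawing. Remaining material was analysed by RP-18 HPLC with a 0–25% linear gradient of 70% ethanol in 0.05 M triethylammonium bicarbonate (pH 7.5–8.0) over 25 min. Total loaded taken as 100%. Half-lives were averaged from at least three experiments.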

The nature of data set [6]: Half life period in phosphate buffer (pH 7.5) was determined at 37 degrees Centigrade. In kind it is ADME. The essentials:
as §1

Regarding `Nc1nc2c(ncn2C2C=CC(OCP(=O)(O)OP(=O)(O)C(Br)(Br)P(=O)(O)O)C2)c(=O)[nH]1` (stereo unspecified), the pIC50 in data set [1] was < 3.70.
As for `Nc1ncnc2c1ncn2C1C=CC(OCP(=O)(O)OP(=O)(O)OP(=O)(O)OP(=O)(O)COC2C=CC(n3cnc4c(N)ncnc43)C2)C1` (stereo unspecified), the pIC50 is 5.70 in the data set on MT4 [2], 5.92 in the data set with MT4 [3] and 5.70 in data set [1]. In the data set with MT4 [4], the CC50 turned out to be 131 µM.
For `Nc1nc2c(ncn2C2C=CC(OCP(=O)(O)OP(=O)(O)OP(=O)(O)OP(=O)(O)COC3C=CC(n4cnc5c(=O)[nH]c(N)nc54)C3)C2)c(=O)[nH]1` (stereo unspecified), the half-life was 3 h in data set [5] and 12 h in data set [6]. For the same molecule, the pIC50 in the data set on MT4 [2] was < 4.92; in the data set with MT4 [3], 6.30; in data set [1], 6.15. The CC50 in the data set with MT4 [4] is > 12 µM.
Regarding `Nc1ncnc2c1ncn2C1C=CC(OCP(=O)(O)OP(=O)(O)C(F)(F)P(=O)(O)OP(=O)(O)COC2C=CC(n3cnc4c(N)ncnc43)C2)C1` (stereo unspecified), the pIC50 in data set [1] was 4.70.
Consider `Nc1nc2c(ncn2C2C=CC(OCP(=O)(O)OP(=O)(O)C(Br)(Br)P(=O)(O)OP(=O)(O)COC3C=CC(n4cnc5c(=O)[nH]c(N)nc54)C3)C2)c(=O)[nH]1` (stereo unspecified), for which the pIC50 in data set [1] was < 3.60.
Turning to `Nc1nc2c(ncn2C2C=CC(OCP(=O)(O)OP(=O)(O)OP(=O)(O)COC3C=CC(n4cnc5c(=O)[nH]c(N)nc54)C3)C2)c(=O)[nH]1` (stereo unspecified), the results for the pIC50 (in the data set with MT4 [2]; in data set [1]) were 5.05 and 5.10, respectively. Also, the CC50 in the data set with MT4 [4] was found to be 56 µM.
In the case of `Nc1nc(O)c2ncn(C3C=CC(OCP(=O)(O)O)C3)c2n1` (stereo unspecified), the pIC50 in the data set with MT4 [2] was 3.70. Further, in the data set with MT4 [4], the CC50 is > 320 µM.
Consider `Nc1ncnc2c1ncn2C1C=CC(OCP(=O)(O)OP(=O)(O)C(Br)(Br)P(=O)(O)OP(=O)(O)COC2C=CC(n3cnc4c(N)ncnc43)C2)C1` (stereo unspecified), for which the pIC50 in the data set with MT4 [2] was 5.27; in data set [1] it was < 3.70. The CC50 in the data set on MT4 [4] is > 110 µM.
As to `Nc1nc2c(ncn2C2C=CC(OCP(=O)(O)OP(=O)(O)C(F)(F)P(=O)(O)O)C2)c(=O)[nH]1` (stereo unspecified), the half-life in data set [5] is 7 h; in data set [6], > 24 h. The results for the pIC50 (with MT4 [2]; in data set [1]) were < 3.70 and 4.60, respectively. In addition, the CC50 in the data set with MT4 [4] amounted to 144 µM.
`Nc1ncnc2c1ncn2C1C=CC(OCP(=O)(O)OP(=O)(O)OP(=O)(O)COC2C=CC(n3cnc4c(N)ncnc43)C2)C1` (stereo unspecified): the pIC50 with MT4 [2] was 5.18; in data set [1] it was 5.00. Moreover, the CC50 with MT4 [4] stood at 146 µM.
Take `Nc1nc(O)c2ncn(C3C=CC(OCP(=O)(O)OP(=O)(O)C(F)(F)P(=O)(O)OP(=O)(O)COC4C=CC(n5cnc6c(O)nc(N)nc65)C4)C3)c2n1` (stereo unspecified): the half-life in data set [5] is 3 h; in data set [6], 15 h. For the same molecule, the pIC50 was 4.22 in the data set with MT4 [2] and 4.82 in data set [1]. Moreover, the CC50 in the data set with MT4 [4] is 84 µM.
Turning to `Nc1ncnc2c1ncn2C1C=CC(OCP(=O)(O)OP(=O)(O)OP(=O)(O)O)C1` (stereo unspecified), the pIC50 is < 5.00 in the data set with MT4 [2] and 6.70 in data set [1]. In addition, the CC50 in the data set on MT4 [4] is 212 µM.
Molecule `Nc1ncnc2c1ncn2C1C=CC(OCP(=O)(O)OP(=O)(O)C(F)(F)P(=O)(O)O)C1` (stereo unspecified) showed a pIC50 in data set [1] of 4.60.
Consider `Nc1ncnc2c1ncn2C1C=CC(OCP(=O)(O)OP(=O)(O)C(Br)(Br)P(=O)(O)O)C1` (stereo unspecified), for which the pIC50 with MT4 [2] was 4.10; in data set [1], < 3.00. Also, in the data set on MT4 [4], the CC50 was > 160 µM.
Consider `Nc1nc2c(ncn2C2C=CC(OCP(=O)(O)OP(=O)(O)OP(=O)(O)O)C2)c(=O)[nH]1` (stereo unspecified), for which the results for the pIC50 (in the data set on MT4 [2]; in the data set with MT4 [3]; in data set [1]) were 5.14, > 6.00 and 6.52, respectively. In the data set on MT4 [4], the CC50 was 20.5 µM.
Take `Nc1nc2c(ncn2[C@H]2C[C@H](O)[C@@H](COP(=O)(O)OP(=O)(O)OP(=O)(O)O)O2)c(=O)[nH]1` [DEOXYGUANOSINE TRIPHOSPHATE]: the half-life in data set [5] is 0.3 h; in data set [6], > 24 h.
For the molecule `Cc1cn([C@H]2C=C[C@@H](CO)O2)c(=O)[nH]c1=O` [STAVUDINE], in the data set on MT4 [2], the pIC50 was 6.62. The CC50 with MT4 [4] worked out at 314 µM.
For `Cc1cn([C@H]2C[C@H](N=[N+]=[N-])[C@@H](CO)O2)c(=O)[nH]c1=O` [ZIDOVUDINE] the same measures were 8.40 and 140 µM.
